From ChEMBL document CHEMBL4130343, “Design, synthesis, and evaluation of benzofuran derivatives as novel anti-pancreatic carcinoma agents via interfering the hypoxia environment by targeting HIF-1α pathway” (Eur J Med Chem, 2017)
Values after ≈ are worked out from the molar mass of the structure shown.

What was measured:
PANC-1 [1] = assay: Antiproliferative activity against human PANC1 cells after 48 hrs by MTT assay; format: functional, cell-based; conditions: PANC-1, 48 h
In short: (§1)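 Cells were seeded at 5×10^5 cells/mL overnight and exposed to graded compound concentrations for 48 h. MTT (5 mg/mL stock) was added for 4 h at 37 °C, and formazan was dissolved in DMSO. Absorbance was read at 570 nm. IC₅₀ was fitted from the curves; values are mean ± SD, n = 3.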

BXPC-3 = assay: Antiproliferative activity against human BxPC3 cells after 48 hrs by MTT assay; format: functional, cell-based; conditions: BXPC-3, 48 h; in short: as §1
HCT-116 [2] = assay: Antiproliferative activity against human HCT116 cells after 48 hrs by MTT assay; format: functional, cell-based; conditions: HCT-116, 48 h; in short: as §1
HCT-116 [3] = assay: Antiproliferative activity against p53-deficient human HCT116 cells after 48 hrs by MTT assay; format: functional, cell-based; conditions: HCT-116, 48 h; in short: as §1
MCF7 = assay: Antiproliferative activity against human MCF7 cells after 48 hrs by MTT assay; format: functional, cell-based; conditions: MCF7, 48 h; in short: as §1
A549 = assay: Antiproliferative activity against human A549 cells after 48 hrs by MTT assay; format: functional, cell-based; conditions: A549, 48 h; in short: as §1
MDA-MB-231 = assay: Antiproliferative activity against human MDA-MB-231 cells after 48 hrs by MTT assay; format: functional, cell-based; conditions: MDA-MB-231, 48 h; in short: as §1
PANC-1 [4] = assay: Antitumor activity against human PANC1 cells xenografted in nude mouse assessed as inhibition of tumor weight at 10 mg/kg administered every 2 days for 21 days relative to vehicle-treated control; format: functional
[5] = Intrinsic aqueous solubility of the compound; format: physicochemical; conditions: read-out: Intrinsic_solubility
In short: (§2)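 Intrinsic aqueous solubility and log D at pH 7.4 were measured on a pION Gemini Profiler.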

[6] = Distribution co-efficient, log D of the compound at pH 7.4; format: physicochemical; conditions: buffer; in short: as §2
[7] = Effective permeability of the compound at pH 7.4 by PAMPA; format: ADME; conditions: read-out: Peff
In short: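 Effective permeability was measured by double-sink PAMPA on a pION PAMPA Explorer.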

SMILES | IC50 (PANC-1 [1]) | IC50 (BXPC-3) | IC50 (HCT-116 [2]) | IC50 (HCT-116 [3]) | IC50 (MCF7) | IC50 (A549) | IC50 (MDA-MB-231) | solubility [5] | logD [6] | Papp [7] | inhibition in vivo at 10 mg/kg (PANC-1 [4])
Cc1c(C(=O)NC2CCN(C)CC2)[nH]c2ccc(N(Cc3ccc(Br)cc3)S(=O)(=O)c3ccc(Br)cc3)cc12 | 3.67 µM | 7.5 µM | 14.5 µM |  |  |  |  |  |  |  | 
Cc1c(C(=O)NCCc2ccc(S(N)(=O)=O)cc2)oc2ccc(N(Cc3ccc(Br)cc3)S(=O)(=O)c3ccc(Br)cc3)cc12 | > 40 µM | > 40 µM | 5.59 µM | 19.2 µM | > 40 µM | > 40 µM | > 40 µM |  |  |  | 
Cc1c(C(=O)N2CCCC(C)C2)oc2ccc(N(Cc3ccc(Br)cc3)S(=O)(=O)c3ccc(Br)cc3)cc12 (stereo not drawn) | 26.2 µM | 16.6 µM | 23.1 µM | 28.3 µM | 32.8 µM | 33.7 µM | 19.4 µM |  |  |  | 
CCN(CC)CCNC(=O)c1nc2cc(N(Cc3ccc(Br)cc3)S(=O)(=O)c3ccc(Br)cc3)ccc2o1 | 12.6 µM | 16.3 µM | 14.3 µM |  |  |  |  |  |  |  | 
Cc1c(C(=O)NCCN(C(C)C)C(C)C)oc2ccc(N(Cc3ccc(Br)cc3)S(=O)(=O)c3ccc(Br)cc3)cc12 | 6.25 µM | 28.3 µM | 10.4 µM | 3.11 µM | 10.9 µM | 5.5 µM | 9.44 µM |  |  |  | 
Cc1c(C(=O)NCCc2ccccn2)oc2ccc(N(Cc3ccc(Br)cc3)S(=O)(=O)c3ccc(Br)cc3)cc12 | > 40 µM | > 40 µM | > 40 µM | > 40 µM | > 40 µM | > 40 µM | > 40 µM |  |  |  | 
CCN(CC)CCNC(=O)c1sc2ccc(N(Cc3ccc(Br)cc3)S(=O)(=O)c3ccc(Br)cc3)cc2c1C | 7.65 µM | 7.88 µM | 10.9 µM |  |  |  |  |  |  |  | 
CN1CCC(NC(=O)c2nc3cc(N(Cc4ccc(Br)cc4)S(=O)(=O)c4ccc(Br)cc4)ccc3o2)CC1 | 5.91 µM | 10.2 µM | 7.32 µM |  |  |  |  |  |  |  | 
CCN(CC)CCNC(=O)c1[nH]c2ccc(N(Cc3ccc(Br)cc3)S(=O)(=O)c3ccc(Br)cc3)cc2c1C | 10.5 µM | 17.4 µM | 15.8 µM |  |  |  |  |  |  |  | 
COc1cccc2c1C(=O)c1c(O)c3c(c(O)c1C2=O)C[C@@](O)(C(=O)CO)C[C@@H]3O[C@H]1C[C@H](N)[C@H](O)[C@H](C)O1 [DOXORUBICIN] | 0.41 µM | 0.56 µM |  |  |  |  | 0.49 µM |  |  |  | 71.9%
Cc1c(C(=O)OCCCN(C)C)oc2ccc(N(Cc3ccc(Br)cc3)S(=O)(=O)c3ccc(Br)cc3)cc12 | 24.6 µM | 24.2 µM | 11.2 µM | 7.05 µM | 39.7 µM | > 40 µM | 28.6 µM |  |  |  | 
Cc1c(C(=O)NCCN(C)C)sc2ccc(N(Cc3ccc(Br)cc3)S(=O)(=O)c3ccc(Br)cc3)cc12 | 7.89 µM | 9 µM | 9.8 µM |  |  |  |  |  |  |  | 
Cc1c(C(=O)N2CCOCC2)oc2ccc(N(Cc3ccc(Br)cc3)S(=O)(=O)c3ccc(Br)cc3)cc12 | 23.8 µM | 29.1 µM | 22.1 µM | 26.4 µM | 15.4 µM | 19.1 µM | 25.1 µM |  |  |  | 
Cc1c(C(=O)N2CCNCC2)oc2ccc(N(Cc3ccc(Br)cc3)S(=O)(=O)c3ccc(Br)cc3)cc12 | 8.38 µM | 19.6 µM | 3 µM | 3.3 µM | 9.72 µM | 8.68 µM | 9.04 µM |  |  |  | 
Cc1c(C(=O)NCCNc2ccccc2)oc2ccc(N(Cc3ccc(Br)cc3)S(=O)(=O)c3ccc(Br)cc3)cc12 | > 40 µM | > 40 µM | > 40 µM | > 40 µM | > 40 µM | > 40 µM | > 40 µM |  |  |  | 
Cc1c(C(=O)NCCN(C)C)[nH]c2ccc(N(Cc3ccc(Br)cc3)S(=O)(=O)c3ccc(Br)cc3)cc12 | 11.2 µM | 6.98 µM | 16.6 µM |  |  |  |  |  |  |  | 
Cc1c(C(=O)NC2CCN(C)CC2)sc2ccc(N(Cc3ccc(Br)cc3)S(=O)(=O)c3ccc(Br)cc3)cc12 | 5.2 µM | 7.1 µM | 10.1 µM |  |  |  |  |  |  |  | 
Cc1ccc(NC(=O)c2oc3ccc(N(Cc4ccc(Br)cc4)S(=O)(=O)c4ccc(Br)cc4)cc3c2C)nc1 | > 40 µM | > 40 µM | > 40 µM | > 40 µM | > 40 µM | > 40 µM | > 40 µM |  |  |  | 
Cc1c(C(=O)N2CCNC(=O)C2)oc2ccc(N(Cc3ccc(Br)cc3)S(=O)(=O)c3ccc(Br)cc3)cc12 | > 40 µM | > 40 µM | 7.88 µM | 21.9 µM | > 40 µM | > 40 µM | > 40 µM |  |  |  | 
CN(C)CCNC(=O)c1nc2cc(N(Cc3ccc(Br)cc3)S(=O)(=O)c3ccc(Br)cc3)ccc2o1 | 13.6 µM | 13.7 µM | 14.3 µM |  |  |  |  |  |  |  | 

The next lines start with results.

IC50 (PANC-1 [1]) | IC50 (BXPC-3) | IC50 (HCT-116 [2]) | IC50 (HCT-116 [3]) | IC50 (MCF7) | IC50 (A549) | IC50 (MDA-MB-231) | solubility [5] | logD [6] | Papp [7] | SMILES | inhibition in vivo at 10 mg/kg (PANC-1 [4])
5.94 µM | 4.79 µM | 3.64 µM | 1.2 µM | 3.66 µM | 5.4 µM | 8.24 µM |  |  |  | Cc1c(C(=O)NCCN(C)C)oc2ccc(N(Cc3ccc(Br)cc3)S(=O)(=O)c3ccc(Br)cc3)cc12 | 
34.8 µM | > 40 µM | 12.2 µM | 20.4 µM | 21.3 µM | > 40 µM | > 40 µM |  |  |  | CC(=O)NCCNC(=O)c1oc2ccc(N(Cc3ccc(Br)cc3)S(=O)(=O)c3ccc(Br)cc3)cc2c1C | 
29.3 µM | 27.6 µM | 27.8 µM | 11.5 µM | 36.5 µM | 30.5 µM | 16.5 µM |  |  |  | Cc1c(C(=O)NCC(O)CO)oc2ccc(N(Cc3ccc(Br)cc3)S(=O)(=O)c3ccc(Br)cc3)cc12 (stereo not drawn) | 
5.04 µM | 2.6 µM | 3.81 µM | 2.59 µM | 5.66 µM | 5.03 µM | 7.5 µM |  |  |  | Cc1c(C(=O)NCCN2CCN(C)CC2)oc2ccc(N(Cc3ccc(Br)cc3)S(=O)(=O)c3ccc(Br)cc3)cc12 | 
6.94 µM | 3.71 µM | 2.23 µM | 2.84 µM | 3.36 µM | 5.17 µM | 9.26 µM |  |  |  | Cc1c(C(=O)NCCN2CCCCC2)oc2ccc(N(Cc3ccc(Br)cc3)S(=O)(=O)c3ccc(Br)cc3)cc12 | 
2.49 µM | 5.13 µM | 2.44 µM | 2.37 µM | 4.37 µM | 3.08 µM | 7.96 µM |  |  |  | CNCCNC(=O)c1oc2ccc(N(Cc3ccc(Br)cc3)S(=O)(=O)c3ccc(Br)cc3)cc2c1C | 
1.52 µM | 1.08 µM | 2.39 µM | 1.66 µM | 2.84 µM | 2.98 µM | 3.73 µM | 21 µg/mL (≈ 31 µM) | 2.53 | 2.54 ×10⁻⁶ cm/s | CCN(CC)CCNC(=O)c1oc2ccc(N(Cc3ccc(Br)cc3)S(=O)(=O)c3ccc(Br)cc3)cc2c1C | 
2.3 µM | 2.02 µM | 3.07 µM | 3.73 µM | 3.71 µM | 4.31 µM | 6.68 µM |  |  |  | Cc1c(C(=O)NCCCN(C)C)oc2ccc(N(Cc3ccc(Br)cc3)S(=O)(=O)c3ccc(Br)cc3)cc12 | 
32.1 µM | 27.2 µM | 10.5 µM | 13.3 µM | 17.2 µM | 21.4 µM | 23.5 µM |  |  |  | Cc1c(C(=O)NCCN2CCOCC2)oc2ccc(N(Cc3ccc(Br)cc3)S(=O)(=O)c3ccc(Br)cc3)cc12 | 
> 40 µM | > 40 µM | 8.55 µM | 5.47 µM | > 40 µM | 22.3 µM | > 40 µM |  |  |  | Cc1c(C(=O)N2CCN(C)CC2)oc2ccc(N(Cc3ccc(Br)cc3)S(=O)(=O)c3ccc(Br)cc3)cc12 | 
2.78 µM | 2.36 µM | 2.67 µM | 2.29 µM | 5.44 µM | 5.29 µM | 8.17 µM |  |  |  | Cc1c(C(=O)NCCN2CCCC2)oc2ccc(N(Cc3ccc(Br)cc3)S(=O)(=O)c3ccc(Br)cc3)cc12 | 
> 40 µM | > 40 µM | > 40 µM | > 40 µM | > 40 µM | > 40 µM | > 40 µM |  |  |  | Cc1c(C(=O)NCCS(C)(=O)=O)oc2ccc(N(Cc3ccc(Br)cc3)S(=O)(=O)c3ccc(Br)cc3)cc12 | 
